Assay outcomes from PubChem BioAssay.
A selection: hits, their analogues and other compounds. The true share with any hit is near 2.9%.
Hsp90 block = tumor Hsp90 inhibitors, primary screen, cell lysate, fluorescence polarization, NCI-N417 lysate | Heat shock protein HSP 90-alpha (Homo sapiens), P07900 | Cy3B-geldanamycin FP displacement | inhibition, % at 30 µM | 64,000 compounds, 0.35% hits | AID 429, 2006;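 active = inhibition above 50%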;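 note: 0% = tracer plus lysate wells and 100% = tracer alone without lysate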
Cdc25B block = inhibitors of Cdc25B phosphatase catalytic domain, primary screen, biochemical, OMFP fluorescence. AID 368, 2006. M-phase inducer phosphatase 2 (Homo sapiens), P30305. inhibition, %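 (compounds tested at 10 µM final in the well)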. recombinant Cdc25B, OMFP fluorescence Ex485/Em525. 65,000 compounds, 0.1% hits; in the data active = inhibition above about 50%
MKP-1 inh = MKP-1 phosphatase inhibitors, primary screen, biochemical, in vitro; inhibition, %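 (compounds tested at a single concentration somewhere between 10 and 100 µM)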; Dual specificity protein phosphatase 1 (Homo sapiens), P28562; 65,000 compounds, 0.15% hits; recombinant MKP-1, OMFP hydrolysis fluorescence; AID 374, 2006;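 active = inhibition above about 50%, limit read from the data; inconclusive = inhibition over screen mean plus 3 SD, below that limit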;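 note: 0% = DMSO max control wells and 100% = wells with enzyme stopped by NaOH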
BAP1 inh = inhibitors of BAP1 deubiquitinase, primary screen, biochemical, Ub-AMC fluorescence, kinetic | Ubiquitin carboxyl-terminal hydrolase BAP1 (Homo sapiens), Q92560 | recombinant BAP1, Ub-AMC hydrolysis fluorescence kinetic; hits give low values | calls only at 20 µM | 72,000 compounds, 0.48% hits;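 active = activity remaining at or below 50% of control, provided the compound also passes the data quality filters; inactive = the rest, including low values that fail the filters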;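 note: 100% = DMSO wells rate and 0% = substrate alone blank rate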
Ec RNAP inh = E. coli RNAP inhibitors, biochemical | DNA-directed RNA polymerase subunit beta (Escherichia coli (strain K12)), P0A8V2 | E. coli RNA polymerase, fluorescence transcription assay | inhibition, %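 (tested at 10 µM)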 | 62,000 compounds, 0.2% hits | AID 559, 2006; in the data active = inhibition above about 20%;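 note: 0% = enzyme without compound and 100% = no enzyme blank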
Target sequence (P0A8V2 whole entry, looked up): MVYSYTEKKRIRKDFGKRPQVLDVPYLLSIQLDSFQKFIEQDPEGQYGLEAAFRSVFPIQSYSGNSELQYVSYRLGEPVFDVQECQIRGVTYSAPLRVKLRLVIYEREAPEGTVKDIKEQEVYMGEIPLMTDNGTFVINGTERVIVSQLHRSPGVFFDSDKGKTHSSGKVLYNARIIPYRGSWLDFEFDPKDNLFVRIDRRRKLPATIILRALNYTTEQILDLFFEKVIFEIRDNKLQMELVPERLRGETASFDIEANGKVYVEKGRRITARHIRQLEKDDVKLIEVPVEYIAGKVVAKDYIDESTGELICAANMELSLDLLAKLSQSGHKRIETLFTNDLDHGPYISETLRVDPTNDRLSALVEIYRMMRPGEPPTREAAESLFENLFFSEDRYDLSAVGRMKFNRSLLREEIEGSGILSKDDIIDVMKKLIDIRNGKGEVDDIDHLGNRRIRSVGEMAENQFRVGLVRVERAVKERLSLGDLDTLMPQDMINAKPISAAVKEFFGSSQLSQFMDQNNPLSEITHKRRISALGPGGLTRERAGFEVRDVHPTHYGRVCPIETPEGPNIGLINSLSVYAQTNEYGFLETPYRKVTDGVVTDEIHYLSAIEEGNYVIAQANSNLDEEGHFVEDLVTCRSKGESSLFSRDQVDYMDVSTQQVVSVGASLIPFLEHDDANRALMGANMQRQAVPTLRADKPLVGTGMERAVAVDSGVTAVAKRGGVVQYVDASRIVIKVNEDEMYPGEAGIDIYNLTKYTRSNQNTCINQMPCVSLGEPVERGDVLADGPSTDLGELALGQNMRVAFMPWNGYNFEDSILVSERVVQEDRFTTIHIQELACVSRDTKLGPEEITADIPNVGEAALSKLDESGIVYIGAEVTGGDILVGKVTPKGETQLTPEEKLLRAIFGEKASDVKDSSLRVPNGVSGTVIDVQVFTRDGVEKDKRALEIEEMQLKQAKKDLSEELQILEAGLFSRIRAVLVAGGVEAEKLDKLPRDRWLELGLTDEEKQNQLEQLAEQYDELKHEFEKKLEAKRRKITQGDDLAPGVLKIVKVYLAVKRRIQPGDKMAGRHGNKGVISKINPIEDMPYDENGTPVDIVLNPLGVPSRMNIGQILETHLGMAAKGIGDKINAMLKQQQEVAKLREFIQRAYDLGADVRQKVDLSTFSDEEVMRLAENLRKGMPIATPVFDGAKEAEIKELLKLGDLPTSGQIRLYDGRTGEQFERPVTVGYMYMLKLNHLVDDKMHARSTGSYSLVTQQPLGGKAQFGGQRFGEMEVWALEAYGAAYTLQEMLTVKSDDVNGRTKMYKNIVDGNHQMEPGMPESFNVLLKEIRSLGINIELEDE
Ecoli tolC = growth inhibitors of E. coli tolC mutant, primary screen, strain BW25113 ΔtolC::kan, 384-well; OD615; growth inhibition, % at 10 µM (by protocol); 65,000 compounds, 2.2% hits; AID 573, 2007;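 active = growth inhibition at or above a cutoff equal to the mean over every tested compound plus 3 SD, cut at about 60% in these data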;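 note: growth measured after 20 h incubation at 37 °C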
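Doses: one dose of 10 µM final / Material: E. coli BW25113 ΔtolC::kan, tolC deletion mutant strain / Buffer or medium: LB with kanamycin 50 µg/mL / Evaluation: percent growth inhibition / Detection: optical density read at 615 nm / Incubation: 37 °C, 20 h exposure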
BAP1 inh confirm = BAP1 deubiquitinase inhibitors, hit retest, confirmation, orthogonal assay, biochemical, Ub-ethyl ester substrate, HPLC readout. shares compounds with BAP1 inh. purified BAP1, Ub-ethyl ester hydrolysis; hits give low values. % of control activity, % at 20 µM. 310 compounds, 8% hits. AID 753, 2007;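 active = percent of control activity at or below 60%; inconclusive = HPLC trace unusable from injection failure or solvent front hiding peaks; inactive = the rest, plus ubiquitin peak ratio over a set limit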
Numbers without * were called inactive; i = inactive; ? = inconclusive; nt = not tested or not shown; + = active, no number.

SMILES	Hsp90 block	Cdc25B block	MKP-1 inh	BAP1 inh	Ec RNAP inh	Ecoli tolC	BAP1 inh confirm
Cc1ccc(-n2nnnc2SCC(=O)Nc2ccc3c(c2)COC3=O)cc1C	-5	5	7	+	5	3	77
O=C(Nc1ccccc1NC(=O)NC1CCCCC1)NC1CCCCC1	3	3	7	+	6	-3	104
N#CCSc1nnc(Cc2cccs2)n1C1CCCCC1	-12	-8	28	i	7	2	nt
Cn1c(=O)oc2cc(S(=O)(=O)Nc3ccc4c(c3)OCCO4)ccc21	3	2	16	i	nt	-6	nt
CSCCC(/C(O)=C(\C#N)c1nc2ccccc2[nH]1)N1C(=O)c2ccccc2C1=O (stereo not drawn)	-3	3	20	+	5	12	114
CCOc1ccccc1OCCn1nnc2ccccc21	1	0	8	+	6	10	105
Cc1ccc(N2C(=O)[C@@H]3[C@H](C2=O)C2c4ccccc4C=CN2[C@@H]3C(=O)c2ccco2)c(C)c1 (stereo partly drawn)	-17	4	36	+	9	12	118
CC1CCCN(S(=O)(=O)c2ccc(NC(=O)Cn3nnc(-c4ccccc4F)n3)cc2)C1 (stereo not drawn)	2	4	-19	+	3	64*	26*
CCOC(=O)c1cnc(SCC(=O)Nc2cc(OC)cc(OC)c2)nc1N	2	3	-6	i	10	-3	nt
Cc1ccccc1OCc1nnc(SCC(=O)Nc2ccc3c(c2)oc2ccccc23)n1C	-4	-2	2	+	1	-1	120
O=C(CC1Nc2ccccc2NC1=O)NC1CCCCC1 (stereo not drawn)	0	0	-18	i	5	-4	nt
Nc1nc(-c2cccnc2)nn1C(=O)CCc1ccccc1	0	-6	0	i	nt	-11	nt
CCOc1ccc(OCC)c(NC(=O)c2[nH]c(C)c(C(C)=O)c2C)c1	25	10	1	+	-3	-35	121
CCc1ccc2c(c1)[C@]1(C(=O)N2)[C@@H]2C(=O)N(Cc3ccccc3)C(=O)[C@@H]2[C@@H]2CCCN21	-5	-6	8	i	9	45	nt
FC(F)(F)COc1nc(Nc2ccccc2)nc(OCC(F)(F)F)n1	nt	nt	nt	i	nt	nt	nt
Cc1ccc(S(=O)(=O)CCc2nnc(NC(=O)c3ccc(C)c([N+](=O)[O-])c3)s2)cc1	nt	nt	nt	i	nt	nt	nt
CN(C)c1ccc(NC(=O)CSc2nc3ccccc3c(=O)n2C2CCCCC2)cc1	0	7	30	+	3	16	57*
N#C/C(=C\c1ccc[nH]1)Sc1nc2ccccc2s1	-4	-5	5	+	1	100*	86
C=CCn1cc(C(=O)NCc2ccco2)c(=O)c2cc(S(=O)(=O)N3CCCCCC3)ccc21	-6	-5	34	+	6	68*	97
Cc1cc(NC(=O)c2ccc(COc3ccc(Cl)c(C)c3)o2)no1	-6	-5	5	+	0	-7	163
CCCn1nnc(NC(=O)c2ccc(Br)cc2)n1	1	0	-1	i	7	-3	nt
Brc1ccc(C2Nc3cccc4cccc(c34)N2)o1	13	11	12	+	4	21	86
Cc1ccccc1N1CCN(Cc2c(C#N)c3ccccc3n2C)CC1	-7	0	-3	+	nt	25	74
Nc1nc(-c2cccnc2)nn1C(=O)COc1ccccc1	-1	-9	-15	+	2	-19	96
COc1ccc(N/C=C2/CCCCC2=O)cc1	-3	-1	4	i	8	-2	nt
SMILES	Hsp90 block	Cdc25B block	MKP-1 inh	BAP1 inh	Ec RNAP inh	Ecoli tolC	BAP1 inh confirm
CCn1c2ccccc2c2cc(NC(=O)CSc3nnc(C4CC4)n3Cc3ccco3)ccc21	0	-5	34	+	5	41	100
COc1ccc(CN(Cc2ccccn2)C(=O)CN2C(=O)COc3ccccc32)cc1	-2	15	-3	i	4	7	nt
CCn1cc(C(=O)NCc2ccco2)c(=O)c2cc(S(=O)(=O)N3CCCCCC3)ccc21	2	-11	36	i	-5	23	nt
Cc1ccc(C(=O)Nc2nnc(C(C)(C)C)s2)cc1	nt	nt	nt	i	nt	nt	nt
CCOC(=O)c1c(NC(=O)OC)sc2c1CCC2	-1	-7	4	i	-2	1	nt
CCc1cc2cc3c(cc2nc1SCC(=O)Nc1cc(C)on1)OCO3	-3	14	-12	+	8	1	93
Cc1c(N=Cc2c(O)n(C3CCCCC3)c(=O)[nH]c2=O)c(=O)n(-c2ccccc2)n1C	-5	-28	-5	i	-1	9	nt
CCn1c(=NC(=O)c2ccc(N3C(=O)CCC3=O)cc2)sc2c(OC)ccc(OC)c21	-4	1	?	+	9	10	117
CCOC(=O)C(C(C)=O)c1c(Br)c(O)c(O)c2c(C(=O)c3ccc(C)cc3)coc12 (stereo not drawn)	-1	14	-5	+	18	16	68
O=C(Oc1nsnc1N1CCOCC1)N1CCCCC1	-1	4	-4	i	nt	-17	nt
COC(=O)c1cc2nc(-c3ccc(OC)c(OC)c3)cc(C(F)(F)F)n2n1	-3	-22	10	+	3	-5	129
CC1CCC/C(=C\Nc2ccc(O)cc2)C1=O (stereo not drawn)	-3	3	-9	+	4	-9	91
COc1ccc2cc(C(c3nnnn3Cc3ccccc3)N3CCCCCC3)c(=O)[nH]c2c1 (stereo not drawn)	-7	10	8	+	12	12	50*
CSc1ccc(C2C(C#N)=C(N)Oc3c2ccc(=O)c2c(C)oc(C)c32)cc1 (stereo not drawn)	-16	37	40	+	4	10	118
COc1ccc(-c2cc(C(=O)N3CCOCC3)no2)cc1OC	0	-12	1	i	4	-4	nt
